A number with no mark means an inactive call. Inconclusive results are not listed. The source made the active and inactive calls.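 Rule for the calls, unless noted: active = cell viability at or below a set limit in both duplicate runs, the limit being the all-compound median minus 4 SD (cut at about 23% in these data, passing the limit was not always enough); inconclusive = no clear call, values can overlap the other calls; inactive = the rest.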
Assays:
[1] = OD615 S. cerevisiae growth inhibition, permissive medium, pilot counter-assay, permissive growth control for S. cerevisiae lifespan shortening project (AID 705;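 active = growth inhibition above 25% in both replicates, a cutoff set 3 SD above the mean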); conditions: OD615, 24 h, at 10 µM, active compounds read high
Procedure, shortened: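 Test system: Saccharomyces cerevisiae strain carrying genetically modified DeaD replicative-lifespan system; buffer or medium: SC raffinose/galactose permissive medium; dosing: one dose 10 µM, DMSO 0.25% final; times: 24 h exposure, 30 °C; measured by: OD at 615 nm; read-out basis: growth inhibition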

[2] = Restrictive medium S. cerevisiae growth inhibition, OD615, pilot screen of yeast lifespan reduction project, restrictive growth control (AID 706;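 active = growth inhibition above a set limit, 3 SD over mean compound inhibition, in both replicates, cut at about 43% in these data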;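 note: modified DeaD lifespan yeast strain shifted to restrictive glucose medium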); conditions: OD615, 48 h, at 10 µM, active compounds read high
Procedure, shortened: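 material = engineered S. cerevisiae DeaD strain | buffer or medium = glucose-based CSMM-D restrictive medium | dosing = one concentration, 10 µM final, 0.25% DMSO | schedule = 4 h pre-growth plus 48 h compound exposure, 30 °C | detection = OD615 absorbance reading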

[3] = viability gain of MRP-1-high H69AR cells under doxorubicin, pilot screen, MRP-1 activator project, CellTiter-Glo, duplicate (AID 807;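 active = viability increase at or above a cutoff of the median across tested compounds plus 3 SD, cut at about 8.5% in these data, passing the limit was not always enough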;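 note: compound pretreatment 18-22 h then 72 h combined with doxorubicin; 0% = doxorubicin alone and 100% = vehicle without doxorubicin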); conditions: H69AR viability with doxorubicin, CellTiter-Glo luminescence; at 10 µM; active compounds read high
[4] = growth suppression of beta-catenin knockout HCT116, pilot screen, human colon tumor cells (AID 823); conditions: CellTiter-Glo, 60 h, at 10 µM, active compounds read low;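 note: 0% = wells killed by 20 µM Hyamine and 100% = untreated DMSO cell wells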
[5] = growth suppression of PTEN-deleted HCT116, pilot screen, cell-based, HCT116 clonal line, CellTiter-Glo (AID 824;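 active = viability at or below 27.92% in each of two runs, the all-compound median minus 4 SD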;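 note: 0% = 20 µM Hyamine control and 100% = vehicle cell control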); conditions: 60 h, at 10 µM, active compounds read low
[6] = inhibitors of the yeast RAM network, pilot screen, dse1pr::URA3 reporter, 5-FOA selection (AID 869;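 active = inhibition over a set limit, the all-compound mean plus 3 SD, in both replicate runs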;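 note: 0% = DMSO wells with no growth and 100% = 10 µM 1-NA-PP1 with full growth; RAM network block rescues cells from 5-FOA so hits raise OD615 growth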); conditions: S. cerevisiae dse1pr::URA3 5-FOA growth, OD615, 2 d; at 10 µM; active compounds read high; strain carries analog-sensitive mutant Cbk1 kinase
[7] = RAM signaling pathway blockade in yeast – S. cerevisiae, Pdr1DBD-CYC8 efflux-inhibited sensitized strain, primary screen (AID 1298;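 active = RAM network inhibition above 8.4% in each of two replicates, 3 SD over the compound average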;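 note: 0% = DMSO untreated cells without growth and 100% = 10 µM 1-NA-PP1 full growth; higher means more yeast growth rescued from 5-FOA killing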); conditions: S. cerevisiae cbk1-as DSE1-URA3 strain, 5-FOA growth OD615, 2 d; at 50 µM; active compounds read high

| Compound | growth inhibition [1] [%] | growth inhibition [2] [%] | viability increase [3] [%] | viability [4] | viability [5] | inhibition [6] [%] | RAM network inhibition [7] [%] |
| --- | --- | --- | --- | --- | --- | --- | --- |
| CC1CN(Cc2nc3c(c(=O)n(C)c(=O)n3C)n2Cc2ccc(Cl)cc2)CC(C)O1 (configuration not stated) | -3.79 | 0.39 | -0.99 | 91.6% | 91.9% | 2.13 | 4.34 |
| O=C(Nc1ccccc1)c1ccccc1O | 1.28 | 13.7 | -1.14 | 92.2% | 83.2% | -0.42 | -1.46 |
| CCN1CCN(CCNC(=O)C2CCN(Cc3nc(-c4ccc(Cl)cc4)oc3C)CC2)CC1 | -6.21 | -7.59 | -3.29 | 62.3% | 70.1% | 1.29 | 3.67 |
| COc1ccc(-c2c(C)oc3c(CN4CCCCC4C)c(O)ccc3c2=O)cc1OC (configuration not stated) | -13.7 | -7.48 | -9.18 | 103% | 97.5% | 1.71 | 4.01 |
| Cc1oc(-c2ccc(Cl)cc2)nc1CN1CCC(C(=O)NCCCN2CCCC2=O)CC1 | -13.4 | -11.7 | -2.67 | 93.1% | 89% | 1.76 | 4.34 |
| O=C(NC1CCCCC1)C1CC(=O)N(c2ccc(Cl)cc2)C1 (configuration not stated) | -4.29 | 1.57 | -0.58 | 95.5% | 90.4% | 1.29 | 2.04 |
| N#CCCN1CCN(S(=O)(=O)c2ccc(S(=O)(=O)NC3CC3)cc2)CC1 | -10.4 | -5.2 | 0.24 | 103% | 99.6% | 0.68 | 3.16 |
| COCc1cc(C)nc2sc(C(=O)N3CCN(c4ccccc4)CC3)c(N)c12 | -3.52 | 2.86 | -0.4 | 89% | 86.8% | 1.76 | 3.05 |
| O=C(NCC1CCCO1)NC1(C(F)(F)F)Oc2ccccc2O1 (configuration not stated) | -24.1 | -16 | -7.32 | 60.8% | 67.1% | 1.9 | 2.09 |
| O=C(Nc1ccc2c(c1)OCO2)C(c1ccccc1)N1CCCCC1 (configuration not stated) | -3.12 | 0.37 | -1.69 | 80.6% | 93.2% | 1.16 | 2.51 |
| O=C1CC(c2ccco2)CC(O)=C1C=NCCO (configuration not stated) | -12.7 | -1.73 | 0.27 | 104% | 105% | 1.79 | 3.26 |
| N#CC(c1nc2ccccc2nc1N1CCCC1)S(=O)(=O)c1ccccc1 (configuration not stated) | -17.2 | -3.85 | -4.56 | 81.9% | 84.5% | 0.815 | 5.73 |
| CCSCCOC(=O)C1=C(C)NC(=O)NC1c1cc(OC)ccc1OC (configuration not stated) | -4.26 | 4.14 | -1.14 | 86.9% | 90.8% | 1.79 | 2.39 |
| COc1ccc(C)c(S(=O)(=O)Nc2ccc(OCC(=O)O)cc2)c1 | 2.53 | -4.93 | -1.41 | 99% | 102% | 0.345 | -1.4 |
| O=C(CC(c1ccccc1)c1ccccc1)NCCO | -6.53 | -4.9 | 0.49 | 100% | 96.1% | 2.24 | 5.36 |
| COc1ccc2c(c1)c(CCN1C(=O)c3ccccc3C1=O)cn2C(=O)c1ccco1 | -5.41 | 0.45 | -4.3 | 85.7% | 85.9% | 2.02 | 4.8 |
| CCOC(=O)N1CCC(N2C(=O)c3cc(C(=O)NC4CCCCC4)ccc3C2O)CC1 (configuration not stated) | -2.13 | -0.895 | -3.03 | 94.5% | 88.1% | 0.045 | 3.81 |
| Cc1noc(C(=O)Nc2sc3c(c2C#N)CCC3)c1Cl | -6.86 | 2.54 | -1.69 | 65.8% | 55.6% | 1.84 | 2.59 |

| Compound | growth inhibition [1] [%] | growth inhibition [2] [%] | viability increase [3] [%] | viability [4] | viability [5] | inhibition [6] [%] | RAM network inhibition [7] [%] |
| --- | --- | --- | --- | --- | --- | --- | --- |
| CC1CCCC(NC(=O)c2ccc3c(c2)N(Cc2ccccc2)C(=O)CS3=O)C1C (configuration not stated) | 0.145 | 4.42 | -3.1 | 70.8% | 62.5% | 0.69 | 5.92 |
| CCOC(=O)c1ccc(NC(=O)C2CCN(S(=O)(=O)c3ccccc3)CC2)cc1 | -12.1 | -10.7 | -2.54 | 66.4% | 70.2% | 1.47 | 6.37 |
| Nc1c(S(=O)(=O)c2ccccc2)c2nc3ccccc3nc2n1/N=C/c1ccco1 | -7.84 | -8.93 | -5.63 | 51.5% | 52% | 2.34 | 4.98 |
| COC(=O)c1ccccc1N(Cc1ccccc1)S(C)(=O)=O | -3.77 | -8.56 | -4.02 | 90.6% | 105% | -0.425 | 1.83 |
| O=C(Cc1ccccc1)Nc1c(C(=O)N2CCOCC2)cnn1-c1ccccc1 | 6.39 | -23.4 | -1.59 | 93.5% | 97% | 1.21 | 1.24 |
| [O-]/[N+](=C\c1ccncc1)c1ccc(Br)cc1 | -15 | -19.9 | -4.14 | 83.7% | 87.9% | 2.81 | 6.02 |
| Cc1cc2ccccc2n1CCNC(=O)C(C)(C)C | 3.07 | 7.19 | -0.5 | 96.6% | 103% | 1.72 | -1.8 |
| CCN1CCN(C(=O)c2cc3c(s2)-c2ccccc2S(=O)(=O)C3)CC1 | -4.69 | -9.1 | -2.15 | 99.6% | 92.5% | 2.36 | 0.72 |
| CCc1nnc(NC(=O)c2ccc(S(=O)(=O)N3CCOCC3)cc2)s1 | -10.4 | -20.2 | -1.63 | 105% | 94.6% | 1.92 | 9.48 |
| CCOC(=O)c1ccccc1N1C(=O)CSC1=S | -22.3 | -19.6 | -4.62 | 96% | 91.1% | 1.11 | 0.73 |
| CNC(=O)c1nnc(Cc2ccc(F)cc2)o1 | 2.65 | 1.31 | -0.04 | 93.8% | 98.9% | 0.195 | 2.48 |
| Cc1ccccc1N1C(=O)C(Cl)=C(N2CCN(c3ccccc3)CC2)C1=O | -5.42 | -12.1 | -2.29 | 101% | 109% | 0.515 | 1.87 |
| CC12C(=O)N(c3ccccn3)C(=O)C1C1C=CC2C1 (configuration not stated) | -13.3 | -4.06 | -0.78 | 96.6% | 92% | 1.26 | 1.11 |
| Cc1cccc(NC(=O)COc2ccc(Br)cc2C)n1 | -4.42 | 1.1 | 1.07 | 92.9% | 90.5% | 0.655 | 5.6 |
| CCOc1ccc(NC(=O)N2CCC(n3c(=O)[nH]c4ccccc43)CC2)cc1 | -13.3 | -22 | 6.11 | 83.2% | 84.2% | 1.9 | 2.37 |
| CCN(CC)CCCNC(=O)c1cc2c(-c3ccc(Cl)cc3)nn(C)c2s1 | 0.63 | 17.3 | -8.12 | 1.68% (active) | 1.82% (active) | -0.18 | -0.36 |
| O=C(OCCN(C1=NS(=O)(=O)c2ccccc21)c1ccc(Cl)cc1)c1ccco1 | -15.9 | -5.49 | -5.7 | 82.2% | 91.5% | 1.44 | 4.02 |
| Cc1[nH]n2c(=O)c3c(nc2c1-c1ccc(Cl)cc1)CCC3 | -14.1 | -8.77 | -2.32 | 22.5% (active) | 26.8% (active) | 1.88 | 6.65 |

From PubChem BioAssay
